Assays:
[1] = Intrinsic cytotoxicity against mouse NIH/3T3 cells by MTT assay; format: cell-based, NIH3T3
Summary of the method: (§1)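 Intrinsic cytotoxicity was measured by MTT in parental NIH-3T3 and MDR1-G185 cells. CC50 came from a four-parameter logistic fit. The top tested concentration was 60 μM, limited by DMSO toxicity, and growth at 60 μM is given as % of untreated control. Mean ± SD of three independent experiments in duplicate.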

[2] = Intrinsic cytotoxicity against mouse NIH/3T3 cells transfected with human MDR1 by MTT assay; format: ADME, cell-based, NIH3T3; summary of the method: as §1
[3] = target: T1, ATP-dependent translocase ABCB1 (Homo sapiens, UniProt P08183); assay: Inhibition of human MDR1 expressed in mouse NIH/3T3 cells assessed as reduction in daunomycin IC50 at 1 uM by MTT assay; format: cell-based; settings: nih3t3, 1 µM
Summary of the method: (§2)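 Parental NIH-3T3 and MDR1-G185 cells were grown in DMEM with 10% iFBS. They were exposed to increasing DNM or VLB (up to 500 ng/mL) with or without compound at fixed 1, 3 or 10 μM. Growth was read by MTT, and IC50 came from a four-parameter logistic fit. Mean ± SD of two independent experiments in triplicate.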

[4] = target: T1, ATP-dependent translocase ABCB1; assay: Inhibition of human MDR1 expressed in mouse NIH/3T3 cells assessed as reduction in daunomycin IC50 at 10 uM by MTT assay; format: cell-based; settings: nih3t3, 10 µM
Summary of the method: as §2, with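 “fit. Reversal index = IC50 without compound / IC50 with compound in MDR1 cells.” for “fit.”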

[5] = target: T1, ATP-dependent translocase ABCB1; assay: Inhibition of human MDR1 expressed in mouse NIH/3T3 cells assessed as reduction in daunomycin IC50 at 3 uM by MTT assay; format: cell-based; settings: nih3t3, 3 µM
Summary of the method: as §2, with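 “fit. Reversal index = IC50 without compound / IC50 with compound in MDR1 cells.” for “fit.”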

[6] = Intrinsic cytotoxicity against mouse NIH/3T3 cells assessed as cell growth at 60 uM by MTT assay; format: cell-based, NIH3T3; settings: read-out: Activity; summary of the method: as §1
[7] = target: T1, ATP-dependent translocase ABCB1; assay: Inhibition of human MDR1 expressed in mouse NIH/3T3 cells assessed as reduction in vinblastine IC50 at 10 uM by MTT assay; format: cell-based; settings: nih3t3, 10 µM
Summary of the method: as §2, with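 “fit. Reversal index = IC50 without compound / IC50 with compound in MDR1 cells.” for “fit.”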

[8] = target: T1, ATP-dependent translocase ABCB1; assay: Inhibition of human MDR1 expressed in mouse NIH/3T3 cells assessed as reduction in vinblastine IC50 at 3 uM by MTT assay; format: cell-based; settings: nih3t3, 3 µM
Summary of the method: as §2, with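 “fit. Reversal index = IC50 without compound / IC50 with compound in MDR1 cells.” for “fit.”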

[9] = target: T1, ATP-dependent translocase ABCB1; assay: Inhibition of human MDR1 expressed in mouse NIH/3T3 cells assessed as inhibition of daunomycin efflux incubated for 30 mins by flow cytometry; format: cell-based, NIH3T3
Summary of the method: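 Ki for DNM efflux. MDR1-G185 NIH-3T3 cells were incubated 30 min at 37 °C with DNM (2 μM) and varying compound concentrations, then read by flow cytometry. Fluorescence was converted to % P-gp inhibition, normalized to cells treated with 5 mM sodium orthovanadate (100%). Ki was fitted from I = (Imax × S)/(Ki + S). Mean ± SD of three independent experiments in triplicate.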

[10] = target: T1, ATP-dependent translocase ABCB1; assay: Inhibition of human MDR1 expressed in mouse NIH/3T3 cells assessed as reduction in vinblastine IC50 at 1 uM by MTT assay; format: cell-based; settings: nih3t3, 1 µM
Summary of the method: as §2, with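 “fit. Reversal index = IC50 without compound / IC50 with compound in MDR1 cells.” for “fit.”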

T1 sequence (P08183 whole entry): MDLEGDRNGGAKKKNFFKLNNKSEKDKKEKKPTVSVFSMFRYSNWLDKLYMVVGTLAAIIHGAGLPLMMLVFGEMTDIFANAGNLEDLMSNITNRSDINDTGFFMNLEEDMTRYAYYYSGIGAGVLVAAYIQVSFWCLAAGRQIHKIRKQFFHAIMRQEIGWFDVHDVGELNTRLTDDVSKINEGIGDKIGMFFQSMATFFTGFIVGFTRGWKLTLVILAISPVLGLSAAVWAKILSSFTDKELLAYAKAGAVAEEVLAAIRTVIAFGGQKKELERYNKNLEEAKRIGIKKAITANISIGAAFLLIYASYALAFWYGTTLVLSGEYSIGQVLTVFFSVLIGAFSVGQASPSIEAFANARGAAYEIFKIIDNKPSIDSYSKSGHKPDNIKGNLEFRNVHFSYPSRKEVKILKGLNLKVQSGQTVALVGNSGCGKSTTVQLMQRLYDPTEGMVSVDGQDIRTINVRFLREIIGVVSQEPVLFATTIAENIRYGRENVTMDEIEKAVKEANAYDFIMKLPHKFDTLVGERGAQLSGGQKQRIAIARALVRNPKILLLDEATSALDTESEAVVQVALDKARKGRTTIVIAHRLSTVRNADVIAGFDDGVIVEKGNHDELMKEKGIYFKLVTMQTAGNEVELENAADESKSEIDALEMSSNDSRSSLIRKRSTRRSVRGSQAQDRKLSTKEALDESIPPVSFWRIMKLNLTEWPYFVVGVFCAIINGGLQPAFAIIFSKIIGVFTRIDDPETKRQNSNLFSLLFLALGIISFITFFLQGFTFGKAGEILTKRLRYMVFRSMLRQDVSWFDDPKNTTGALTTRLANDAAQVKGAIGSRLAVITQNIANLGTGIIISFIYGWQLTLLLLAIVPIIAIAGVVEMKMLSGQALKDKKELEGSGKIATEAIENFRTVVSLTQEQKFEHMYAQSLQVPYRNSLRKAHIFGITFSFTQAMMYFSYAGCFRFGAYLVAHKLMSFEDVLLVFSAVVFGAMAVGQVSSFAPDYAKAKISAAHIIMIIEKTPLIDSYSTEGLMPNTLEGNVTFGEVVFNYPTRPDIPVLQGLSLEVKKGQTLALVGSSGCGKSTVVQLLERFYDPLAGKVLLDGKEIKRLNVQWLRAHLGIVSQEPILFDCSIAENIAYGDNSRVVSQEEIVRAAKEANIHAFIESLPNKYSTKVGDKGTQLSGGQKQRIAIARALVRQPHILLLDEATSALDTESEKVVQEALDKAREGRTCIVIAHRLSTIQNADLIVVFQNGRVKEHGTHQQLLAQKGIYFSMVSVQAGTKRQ

Row | Compound | CC50 [1] [µM] | CC50 [2] [µM] | fold change (FC) [3] | fold change (FC) [4] | fold change (FC) [5] | viability at 60 µM [6] [%] | fold change (FC) [7] | fold change (FC) [8] | Ki [9] [µM] | fold change (FC) [10]
1 | COC(=O)CCCC(=O)O[C@@H]1[C@H]2[C@H](OC(=O)/C=C/c3ccccc3)[C@H](OC(=O)c3ccccc3)[C@]3(C)[C@@H](OC(C)=O)CC[C@](C)(O)[C@@]13OC2(C)C | > 60 | 28.2 | 6 | 15.9 | 12.3 | 71.3 | 103.6 | 37.7 | 0.61 | 7.5
2 | CC(=O)O[C@H]1CC[C@](C)(O)[C@]23OC(C)(C)[C@H]([C@H](OC(=O)/C=C/c4ccccc4)[C@H](OC(=O)c4ccccc4)[C@]12C)[C@H]3OC(=O)CCC(=O)OCCO | 27.7 | 29.2 | 2.6 | 10.6 | 7.5 | – | 145.9 | 26.8 | 0.5 | 6.5
3 | CC(=O)O[C@H]1CC[C@](C)(OC(=O)CN2CCOCC2)[C@]23OC(C)(C)[C@H]([C@H](OC(=O)/C=C/c4ccccc4)[C@H](OC(=O)c4ccccc4)[C@]12C)[C@H]3OC(C)=O | 36.2 | 33.1 | 5.7 | 16.1 | 10.9 | – | 173.4 | 49.6 | 0.31 | 21.1
4 | CCC(C)C(=O)O[C@@H]1[C@H]2[C@H](OC(=O)/C=C/c3ccccc3)[C@H](OC(=O)c3ccccc3)[C@]3(C)[C@@H](OC(C)=O)CC[C@](C)(O)[C@@]13OC2(C)C (some centres undefined) | > 60 | 13.2 | – | – | – | 57.3 | – | – | 0.41 | –
5 | CC(=O)O[C@H]1CC[C@](C)(Cl)[C@]23OC(C)(C)[C@H]([C@H](OC(=O)/C=C/c4ccccc4)[C@H](OC(=O)c4ccccc4)[C@]12C)[C@H]3Cl | 43.7 | 31.4 | 5.2 | 14.8 | 12.9 | – | 113.9 | 33 | 1.34 | 11.6
6 | COC(=O)CCC(=O)O[C@@H]1[C@H]2[C@H](OC(=O)/C=C/c3ccccc3)[C@H](OC(=O)c3ccccc3)[C@]3(C)[C@@H](OC(C)=O)CC[C@](C)(O)[C@@]13OC2(C)C | 36.4 | 17.6 | – | – | – | – | – | – | 0.23 | –
7 | CC(=O)O[C@H]1CC[C@](C)(O)[C@]23OC(C)(C)[C@H]([C@H](OC(=O)/C=C\c4ccccc4)[C@H](OC(=O)c4ccccc4)[C@]12C)[C@H]3OC(C)=O | 12 | 22.9 | 7 | 30.3 | 24 | – | 77 | 19.7 | – | 12.1
8 | CC(=O)O[C@H]1CC[C@](C)(O)[C@@]23OC(C)(C)[C@@H](C2=O)[C@H](OC(=O)/C=C/c2ccccc2)[C@H](OC(=O)c2ccccc2)[C@]13C | 18.9 | 34.8 | 5.2 | 15.9 | 10.4 | – | 106.3 | 29.4 | 0.63 | 11.6
9 | CC(=O)O[C@H]1CC[C@](C)(O)[C@]23OC(C)(C)[C@H]([C@H](OC(=O)/C=C/c4ccccc4)[C@H](OC(=O)c4ccccc4)[C@]12C)[C@H]3OC(=O)CCC(=O)OC1CCCCC1O (some centres undefined) | 24.3 | 19.9 | 3.9 | 12.8 | 11 | – | 107.8 | 40.3 | 0.46 | 9.9
10 | CC(=O)O[C@H]1CC[C@](C)(O)[C@]23OC(C)(C)[C@H]([C@H](OC(=O)/C=C/c4ccccc4)[C@H](OC(=O)c4ccccc4)[C@]12C)[C@H]3OC(=O)CBr | 8.6 | 5.7 | – | – | – | – | – | – | 0.31 | –
11 | CC(=O)O[C@H]1CC[C@](C)(O)[C@]23OC(C)(C)[C@H]([C@H](OC(=O)/C=C/c4ccccc4)[C@H](OC(=O)c4ccccc4)[C@]12C)[C@H]3OC(=O)C1CC1 | 50.3 | 11.2 | – | – | – | – | – | – | 0.24 | –
12 | CC(=O)O[C@H]1CC[C@](C)(O)[C@]23OC(C)(C)[C@H]([C@H](OC(=O)CCc4ccccc4)[C@H](OC(=O)c4ccccc4)[C@]12C)[C@H]3O | 25.4 | 30.3 | 3.3 | 11.6 | 8.1 | – | 43.8 | 23.6 | 0.47 | 11.1
13 | CCCC(=O)O[C@@H]1[C@H]2[C@H](OC(=O)/C=C/c3ccccc3)[C@H](OC(=O)c3ccccc3)[C@]3(C)[C@@H](OC(C)=O)CC[C@](C)(O)[C@@]13OC2(C)C | 44.9 | 18.3 | – | – | – | – | – | – | 0.32 | –
14 | CC(=O)O[C@H]1CC[C@](C)(O)[C@]23OC(C)(C)[C@H]([C@H](OC(=O)/C=C/c4ccccc4)[C@H](OC(=O)c4ccccc4)[C@]12C)[C@H]3OC(=O)c1ccccc1 | > 60 | 30.6 | 6.2 | 17.5 | 10.1 | 64.1 | 126.2 | 33.6 | 0.5 | 13.9
15 | CC(=O)O[C@H]1CC[C@](C)(O)[C@]23OC(C)(C)[C@H]([C@H](OC(=O)/C=C\c4ccccc4)[C@H](OC(=O)c4ccccc4)[C@]12C)[C@H]3OC(=O)c1cnccn1 | > 60 | 31.2 | 3.2 | 9 | 5.2 | 68.3 | 39.6 | 18.7 | 0.42 | 5.2
16 | CC(=O)O[C@H]1CC[C@](C)(O)[C@]23OC(C)(C)[C@H]([C@H](OC(=O)/C=C\c4ccccc4)[C@H](OC(=O)c4ccccc4)[C@]12C)[C@H]3OC(=O)c1ccccc1 | 27.2 | 25.9 | 4.1 | 14.7 | 14.5 | – | 59.5 | 30.1 | 0.25 | 15.5
17 | CCOC(=O)CCC(=O)O[C@@H]1[C@H]2[C@H](OC(=O)/C=C/c3ccccc3)[C@H](OC(=O)c3ccccc3)[C@]3(C)[C@@H](OC(C)=O)CC[C@](C)(O)[C@@]13OC2(C)C | 58.9 | 15.3 | – | – | – | – | – | – | 0.26 | –
18 | CC(=O)O[C@H]1CC[C@@H](C)[C@]23OC(C)(C)[C@H]([C@H](OC(=O)CCc4ccccc4)[C@H](OC(=O)c4ccccc4)[C@]12C)[C@H]3O | > 60 | 14.2 | – | – | – | 72.3 | – | – | 0.4 | –
